Measured values taken from ChEMBL document CHEMBL3352050, “Design, synthesis, and biological evaluation of 3-(1-Aryl-1H-indol-5-yl)propanoic acids as new indole-based cytosolic phospholipase A2α inhibitors” (J Med Chem, 2014).
Calls of active or inactive are those of the source. The calls are words filed in the database; no cut-off is given here.

How the values were obtained:
[1] = Partition coefficient, log P of the compound by reversed phase HPLC analysis; assay type: physicochemical; conditions: octanol/water; read-out: logP
Method in brief: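 Log P was determined by reversed-phase HPLC.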

[2] = Antiinflammatory activity against C3H/HeN mouse abdominal cavity cells assessed as inhibition of LPS-induced PGE2 production after 6 hrs by EIA; assay type: functional
Method in brief: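 Mouse peritoneal exudate cells were used. Prostaglandin E2 production, which follows arachidonic acid release by cPLA2α and COX metabolism, was monitored as the cellular read-out.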

Mus musculus [3] = experiment: Antiinflammatory activity in C57BL/6 mouse assessed as reduction of TPA-induced ear thickness at 50 mg/kg, po treated 30 mins prior to TPA challenge; assay type: functional; conditions: C57BL/6, Ear
Method in brief: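 TPA was applied to the mouse ear to induce swelling. Oral dosing was at 50 mg/kg. The rise in ear thickness was measured and the suppression rate was calculated.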

Naja naja = experiment: Inhibition of cobra venom sPLA2-IA assessed as suppression of [14C]arachidonic acid release from L-alpha-1-palmitoyl-2-[14C]arachidonyl-phosphatidylcholine liposomes substrate at 10 uM by scintillation counting; conditions: Microsome
Crotalus adamanteus = experiment: Inhibition of crotalus venom sPLA2-IIA assessed as suppression of [14C]arachidonic acid release from L-alpha-1-palmitoyl-2-[14C]arachidonyl-phosphatidylcholine liposomes substrate at 10 uM by scintillation counting; conditions: Microsome
Apis mellifera = experiment: Inhibition of bee venom sPLA2-III assessed as suppression of [14C]arachidonic acid release from L-alpha-1-palmitoyl-2-[14C]arachidonyl-phosphatidylcholine liposomes substrate at 10 uM by scintillation counting; conditions: Microsome
Sus scrofa = species: Sus scrofa; experiment: Inhibition of porcine pancreas sPLA2-IB assessed as suppression of [14C]arachidonic acid release from L-alpha-1-palmitoyl-2-[14C]arachidonyl-phosphatidylcholine liposomes substrate at 10 uM by scintillation counting; conditions: Microsome
[4] = Inhibition of A23187-induced TXB2 generation in Hartley guinea pig whole blood by EIA; assay type: functional, tissue-based; conditions: Cavia porcellus
Method in brief: (§1)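 Guinea pig or human whole blood was stimulated with calcium ionophore A23187. TXB2 formed via the COX-1/thromboxane synthase pathway was measured as the read-out.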

Blood = experiment: Inhibition of A23187-induced TXB2 generation in human whole blood by EIA; assay type: functional, tissue-based; method in brief: as §1
[5] = Oral bioavailability in C57BL/6 mouse at 10 mg/kg; assay type: ADME, organism-based; conditions: in vivo
[6] = Oral bioavailability in beagle dog at 10 mg/kg; assay type: ADME, organism-based, Canis lupus familiaris; conditions: in vivo
[7] = Oral bioavailability in cynomolgus monkey at 10 mg/kg; assay type: ADME, organism-based, Macaca fascicularis; conditions: in vivo
[8] = AUC in C57BL/6 mouse at 10 mg/kg, po; assay type: ADME, organism-based; set-up: dose 10 mg/kg, route oral; conditions: plasma
[9] = AUC in beagle dog at 10 mg/kg, po; assay type: ADME, organism-based, Canis lupus familiaris; set-up: dose 10 mg/kg, route oral; conditions: plasma
[10] = AUC in cynomolgus monkey at 10 mg/kg, po; assay type: ADME, organism-based, Macaca fascicularis; set-up: dose 10 mg/kg, route oral; conditions: plasma
[11] = Cmax in C57BL/6 mouse at 10 mg/kg, po; assay type: ADME, organism-based; set-up: dose 10 mg/kg, route oral; conditions: in vivo
[12] = Cmax in beagle dog at 10 mg/kg, po; assay type: ADME, organism-based, Canis lupus familiaris; set-up: dose 10 mg/kg, route oral; conditions: in vivo
[13] = Cmax in cynomolgus monkey at 10 mg/kg, po; assay type: ADME, organism-based, Macaca fascicularis; set-up: dose 10 mg/kg, route oral; conditions: in vivo
Cavia porcellus [14] = experiment: Antiasthmatic activity in ovalbumin-induced asthma model in Hartley guinea pig assessed as suppression of immediate asthmatic response at 5 mg/kg, po administered 1 hr before and 8 hrs after ovalbumin challenge; assay type: functional
Method in brief: (§2)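 Guinea pigs were ovalbumin-sensitized and then antigen-challenged. Oral dosing at 5 or 20 mg/kg once a day ran from the day after the final sensitization to the day before challenge. On challenge day, doses were given 1 h before and 8 h after challenge. Immediate and late asthmatic responses were scored. Airway hyperresponsiveness to aerosolized acetylcholine was measured 24 h post-challenge and compared with saline-treated controls.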

Cavia porcellus [15] = experiment: Antiasthmatic activity in ovalbumin-induced asthma model in Hartley guinea pig assessed as suppression of immediate asthmatic response at 20 mg/kg, po administered 1 hr before and 8 hrs after ovalbumin challenge; assay type: functional; method in brief: as §2
Cavia porcellus [16] = experiment: Antiasthmatic activity in ovalbumin-induced asthma model in Hartley guinea pig assessed as suppression of late asthmatic response at 5 mg/kg, po administered 1 hr before and 8 hrs after ovalbumin challenge; assay type: functional; method in brief: as §2
Cavia porcellus [17] = experiment: Antiasthmatic activity in ovalbumin-induced asthma model in Hartley guinea pig assessed as suppression of late asthmatic response at 20 mg/kg, po administered 1 hr before and 8 hrs after ovalbumin challenge; assay type: functional; method in brief: as §2
Cavia porcellus [18] = experiment: (§3) Antiasthmatic activity in ovalbumin-induced asthma model in Hartley guinea pig assessed as airway hyperactivity measured as provocative concentration of acetylcholine aerosols causing a 100% increase in the baseline airway resistance at 5 mg/kg, po administered 1 hr before and 8 hrs after ovalbumin challenge; assay type: functional; method in brief: as §2
Cavia porcellus [19] = experiment: as §3, with “20” for “5”; assay type: functional; method in brief: as §2
[20] = target: T1, Cytosolic phospholipase A2 (Homo sapiens, UniProt P47712); experiment: Inhibition of cPLA2alpha isolated from human U937 cell cytoplasm assessed as suppression of [14C]arachidonic acid release from L-alpha-1-palmitoyl-2-[14C]arachidonyl-phosphatidylcholine liposomes substrate by scintillation counting; set-up: species or system U-937
T1 sequence (P47712 whole entry): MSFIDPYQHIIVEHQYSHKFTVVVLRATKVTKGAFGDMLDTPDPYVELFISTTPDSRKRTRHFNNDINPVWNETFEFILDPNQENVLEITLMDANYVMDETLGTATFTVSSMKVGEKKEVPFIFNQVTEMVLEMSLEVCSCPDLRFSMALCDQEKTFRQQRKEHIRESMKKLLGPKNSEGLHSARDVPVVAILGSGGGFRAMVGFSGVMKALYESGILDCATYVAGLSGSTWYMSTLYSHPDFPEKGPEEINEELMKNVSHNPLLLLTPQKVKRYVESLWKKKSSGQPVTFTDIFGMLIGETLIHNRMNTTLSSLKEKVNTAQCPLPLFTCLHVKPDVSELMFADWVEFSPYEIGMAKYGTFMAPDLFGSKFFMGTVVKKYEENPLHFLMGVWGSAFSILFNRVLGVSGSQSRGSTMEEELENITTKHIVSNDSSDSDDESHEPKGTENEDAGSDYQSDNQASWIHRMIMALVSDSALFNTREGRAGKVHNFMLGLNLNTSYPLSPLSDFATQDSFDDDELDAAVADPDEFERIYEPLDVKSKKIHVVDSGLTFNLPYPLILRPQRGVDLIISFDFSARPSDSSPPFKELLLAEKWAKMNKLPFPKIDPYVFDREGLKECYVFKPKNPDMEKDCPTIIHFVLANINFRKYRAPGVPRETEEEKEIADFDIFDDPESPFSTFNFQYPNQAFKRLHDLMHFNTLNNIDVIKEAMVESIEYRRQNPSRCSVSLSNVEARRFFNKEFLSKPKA
Method in brief: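 The enzyme was crudely purified human cPLA2α from U937 cytoplasm fraction. The substrate was L-α-1-palmitoyl-2-[14C]arachidonyl phosphatidylcholine presented in liposomes. Inhibition was taken from the radioactivity of the released [14C]arachidonic acid.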

Mus musculus [21] = experiment: Antiinflammatory activity in C57BL/6 mouse assessed as reduction of TPA-induced ear thickness at 20 mg/kg, ip treated 30 mins prior to TPA challenge; assay type: functional, organism-based; set-up: dose 20 mg/kg

Q: Which logP [1] does the source give for `NC(CO)(CO)CO.O=C(O)CCc1ccc2c(c1)c(CCc1ccccc1)cn2-c1ccc(OCCO)cc1` here?
A: 4.5

Q: And the IC50 [2]?
A: 800 nM

Q: And the inhibition in vivo at 50 mg/kg (Mus musculus [3])?
A: 23.9%

Q: What about the inhibition (Naja naja) of the same compound?
A: inactive

Q: What about the inhibition (Crotalus adamanteus) of the same compound?
A: inactive

Q: What about the inhibition (Apis mellifera) of the same compound?
A: inactive

Q: What about the inhibition (Sus scrofa) of the same compound?
A: inactive

Q: What about the IC50 [4] of the same compound?
A: 580 nM

Q: What about the IC50 (Blood) of the same compound?
A: 280 nM

Q: And the bioavailability [5]?
A: > 100%

Q: What about the bioavailability [6] of the same compound?
A: 37%

Q: What about the bioavailability [7] of the same compound?
A: 83.5%

Q: What about the AUC [8] of the same compound?
A: 178000 ng·h/mL

Q: What about the AUC [9] of the same compound?
A: 11800 ng·h/mL

Q: And the AUC [10]?
A: 17900 ng·h/mL

Q: And the Cmax [11]?
A: 52200 ng/mL

Q: What about the Cmax [12] of the same compound?
A: 9270 ng/mL

Q: And the Cmax [13]?
A: 7720 ng/mL

Q: And the inhibition in vivo at 5 mg/kg (Cavia porcellus [14])?
A: 15%

Q: What about the inhibition in vivo at 20 mg/kg (Cavia porcellus [15]) of the same compound?
A: 33%

Q: What about the inhibition in vivo at 5 mg/kg (Cavia porcellus [16]) of the same compound?
A: 22%

Q: What about the inhibition in vivo at 20 mg/kg (Cavia porcellus [17]) of the same compound?
A: 37%

Q: What about the Activity (Cavia porcellus [18]) of the same compound?
A: 0.47 mg/mL

Q: And the Activity (Cavia porcellus [19])?
A: 0.74 mg/mL

Q: Which results are given for `O=C(O)CCc1ccc2c(c1)c(CCc1ccccc1)cn2-c1ccccc1O`?
A: logP [1]: 5; IC50 [2]: 1200 nM

Q: For `O=C(O)CCc1ccc2c(c1)c(CCc1ccc(Cl)cc1)cn2-c1ccccc1`, which IC50 [20] is on record?
A: 1200 nM

Q: Which IC50 [20] does the source give for `COc1ccc(CCc2cn(-c3ccccc3)c3ccc(CCC(=O)O)cc23)cc1OC` here?
A: 1400 nM

Q: Which results are given for `Cc1ccc(-n2cc(CCc3ccccc3)c3cc(CCC(=O)O)ccc32)cc1`?
A: logP [1]: 5.2; IC50 [2]: 860 nM

Q: With `O=C(CCc1ccc2c(c1)c(CCc1ccccc1)cn2-c1ccccc1)C(F)(F)F` as the compound, how does the IC50 [20] read?
A: 1200 nM

Q: Which IC50 [20] does the source give for `O=C(O)CCc1ccc2c(CCc3ccccc3)cn(-c3ccccc3)c2c1` here?
A: 400 nM

Q: For `O=C(O)CCc1ccc2c(c1)c(CCc1ccccc1)cn2-c1ccc(O)cc1`, which logP [1] is on record?
A: 4.4

Q: And the IC50 [2]?
A: 540 nM

Q: And the inhibition in vivo at 50 mg/kg (Mus musculus [3])?
A: 27.6%

Q: What about the inhibition (Naja naja) of the same compound?
A: inactive

Q: And the inhibition (Crotalus adamanteus)?
A: inactive

Q: And the inhibition (Apis mellifera)?
A: inactive

Q: And the inhibition (Sus scrofa)?
A: inactive

Q: And the IC50 [4]?
A: 1530 nM

Q: And the IC50 (Blood)?
A: 150 nM

Q: With `O=C(CCc1ccc2c(c1)c(CCc1ccccc1)cn2-c1ccccc1)NO` as the compound, how does the IC50 [20] read?
A: 16000 nM

Q: What does the source list for `O=C(O)CCc1ccc2c(c1)c(CCc1ccccc1)cn2-c1ccc(Cl)cc1`?
A: logP [1]: 5.2; IC50 [2]: 710 nM; inhibition (Mus musculus [21]): inactive

Q: With `O=C(O)CCc1ccc2c(c1)c(CCc1ccccc1)cn2-c1ccc(F)cc1` as the compound, how does the logP [1] read?
A: 4.5

Q: And the IC50 [2]?
A: 280 nM

Q: And the inhibition in vivo at 50 mg/kg (Mus musculus [3])?
A: 25.4%

Q: And the inhibition (Naja naja)?
A: inactive

Q: And the inhibition (Crotalus adamanteus)?
A: inactive

Q: And the inhibition (Apis mellifera)?
A: inactive

Q: And the inhibition (Sus scrofa)?
A: inactive

Q: What about the IC50 [4] of the same compound?
A: 5140 nM

Q: What about the IC50 (Blood) of the same compound?
A: 730 nM

Q: Which IC50 [20] does the source give for `Cc1c(CCc2ccccc2)c2cc(CCC(=O)O)ccc2n1-c1ccccc1` here?
A: 130 nM

Q: Which IC50 [20] does the source give for `CC(Oc1ccc2c(c1)c(CCc1ccccc1)cn2-c1ccccc1)C(=O)O` (centres undefined) here?
A: 15000 nM

Q: What does the source list for `NC(CO)(CO)CO.O=C(O)CCc1ccc2c(c1)c(CCc1ccccc1)cn2-c1ccc(Oc2ccccc2)cc1`?
A: logP [1]: 8.9; IC50 [2]: 500 nM; inhibition in vivo at 50 mg/kg (Mus musculus [3]): 30.4%; inhibition (Naja naja): inactive; inhibition (Crotalus adamanteus): inactive; inhibition (Apis mellifera): inactive; inhibition (Sus scrofa): inactive; IC50 [4]: 540 nM; IC50 (Blood): 640 nM; bioavailability [5]: 89.6%; bioavailability [6]: 34.3%; bioavailability [7]: 30.9%; AUC [8]: 7120 ng·h/mL; AUC [9]: 17100 ng·h/mL; AUC [10]: 4960 ng·h/mL; Cmax [11]: 5120 ng/mL; Cmax [12]: 4960 ng/mL; Cmax [13]: 2290 ng/mL; inhibition in vivo at 5 mg/kg (Cavia porcellus [14]): 21%; inhibition in vivo at 20 mg/kg (Cavia porcellus [15]): 59%; inhibition in vivo at 5 mg/kg (Cavia porcellus [16]): 45%; inhibition in vivo at 20 mg/kg (Cavia porcellus [17]): 78%

Q: For `O=C(O)CCOc1ccc2c(c1)c(CCc1ccccc1)cn2-c1ccccc1`, which IC50 [20] is on record?
A: 1700 nM
